Values joined by “and” are separate entries in the source; they are usually repeats but may differ in a detail not shown here. Equal values may be shown once.
Test system: Fibroblast
Experiment: Multiplex assay against human fibroblast
Type: toxicity, cell-based
Procedure, shortened: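 Cells stained live at seeding with Hoechst33342, BioTracker Green Microtubule Cytoskeleton Dye, MitoTracker Red and Annexin V Alexa Fluor 680 were imaged on a CQ1 microscope at 37°C and 5% CO2 after compound addition. Their classification by CellPathfinder machine-learning gating ran from Hoechst high-intensity objects versus normal cells, to healthy, pyknosed or fragmented nuclei among normal cells, to mitotic or apoptotic among pyknosed cells. Tubulin, mitochondrial-mass and membrane-permeability phenotypes are per cents of healthy-nucleus cells.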

[1] = 12 h, 1 µM, compound concentration 1 uM
[2] = 12 h, 10 µM, compound concentration 10 uM
[3] = 24 h, 1 µM, compound concentration 1 uM
[4] = 24 h, 10 µM, compound concentration 10 uM
[5] = 48 h, 1 µM, compound concentration 1 uM
[6] = 48 h, 10 µM, compound concentration 10 uM

Cl.N=C(N)NC(=O)Cc1c(Cl)cccc1Cl [GUANFACINE HYDROCHLORIDE]
Population Apoptotic (%) [1]: 44% and 28% | Population Fragmented Nuclei (%) [1]: 20% and 23% | Population Healthy Nuclei (%) [1]: 62% and 45% | Population Hoechst High Intensity Objects (%) [1]: 2% | Population Membrane Permeable-Phenotype (%) [1]: 0% and 3% | Population Mitochondria Different-Phenotype (%) [1]: 4% and 7% | Population Mitotic Cells (%) [1]: 55% and 71% | Population Normal (%) [1]: 97% | Population Pyknosed Nuclei (%) [1]: 16% and 31% | Population Tubulin-Different-Phenotype (%) [1]: 32% and 46% | Total Cell Count [1]: 167 and 149 | Population Apoptotic (%) [2]: 66% and 35% | Population Fragmented Nuclei (%) [2]: 16% and 22% | Population Healthy Nuclei (%) [2]: 68% and 47% | Population Hoechst High Intensity Objects (%) [2]: 0% and 10% | Population Membrane Permeable-Phenotype (%) [2]: 1% and 5% | Population Mitochondria Different-Phenotype (%) [2]: 5% | Population Mitotic Cells (%) [2]: 33% and 64% | Population Normal (%) [2]: 99% and 89% | Population Pyknosed Nuclei (%) [2]: 15% and 29% | Population Tubulin-Different-Phenotype (%) [2]: 24% and 46% | Total Cell Count [2]: 139 and 127 | Population Apoptotic (%) [3]: 58% and 45% | Population Fragmented Nuclei (%) [3]: 22% and 23% | Population Healthy Nuclei (%) [3]: 62% and 46% | Population Hoechst High Intensity Objects (%) [3]: 1% and 6% | Population Membrane Permeable-Phenotype (%) [3]: 0% and 12% | Population Mitochondria Different-Phenotype (%) [3]: 5% and 8% | Population Mitotic Cells (%) [3]: 41% and 54% | Population Normal (%) [3]: 98% and 93% | Population Pyknosed Nuclei (%) [3]: 14% and 30% | Population Tubulin-Different-Phenotype (%) [3]: 26% and 50% | Total Cell Count [3]: 169 and 130 | Population Apoptotic (%) [4]: 63% and 25% | Population Fragmented Nuclei (%) [4]: 17% and 26% | Population Healthy Nuclei (%) [4]: 68% and 55% | Population Hoechst High Intensity Objects (%) [4]: 1% and 4% | Population Membrane Permeable-Phenotype (%) [4]: 0% and 13% | Population Mitochondria Different-Phenotype (%) [4]: 4% and 3% | Population Mitotic Cells (%) [4]: 36% and 75% | Population Normal (%) [4]: 98% and 95% | Population Pyknosed Nuclei (%) [4]: 14% and 18% | Total Cell Count [4]: 137 and 114 | Population Apoptotic (%) [5]: 61% and 50% | Population Fragmented Nuclei (%) [5]: 25% and 33% | Population Healthy Nuclei (%) [5]: 63% and 45% | Population Hoechst High Intensity Objects (%) [5]: 1% and 3% | Population Membrane Permeable-Phenotype (%) [5]: 0% and 4% | Population Mitochondria Different-Phenotype (%) [5]: 6% and 11% | Population Mitotic Cells (%) [5]: 38% and 50% | Population Normal (%) [5]: 98% and 96% | Population Pyknosed Nuclei (%) [5]: 11% and 21% | Population Tubulin-Different-Phenotype (%) [5]: 32% and 57% | Total Cell Count [5]: 162 and 145 | Population Apoptotic (%) [6]: 66% and 45% | Population Fragmented Nuclei (%) [6]: 22% and 39% | Population Healthy Nuclei (%) [6]: 67% and 41% | Population Hoechst High Intensity Objects (%) [6]: 1% and 6% | Population Membrane Permeable-Phenotype (%) [6]: 1% and 8% | Population Mitochondria Different-Phenotype (%) [6]: 6% and 2% | Population Mitotic Cells (%) [6]: 33% and 54% | Population Normal (%) [6]: 98% and 93% | Population Pyknosed Nuclei (%) [6]: 10% and 19% | Population Tubulin-Different-Phenotype (%) [6]: 24% and 67% | Total Cell Count [6]: 142 and 120

Cl.Cl.OCCOCCN1CCN(C(c2ccccc2)c2ccc(Cl)cc2)CC1 (stereo not given) [HYDROXYZINE HYDROCHLORIDE]
Population Apoptotic (%) [1]: 43% and 51% | Population Fragmented Nuclei (%) [1]: 11% and 22% | Population Healthy Nuclei (%) [1]: 75% and 57% | Population Hoechst High Intensity Objects (%) [1]: 1% and 7% | Population Membrane Permeable-Phenotype (%) [1]: 0% and 8% | Population Mitochondria Different-Phenotype (%) [1]: 4% and 6% | Population Mitotic Cells (%) [1]: 56% and 48% | Population Normal (%) [1]: 98% and 92% | Population Pyknosed Nuclei (%) [1]: 13% and 20% | Population Tubulin-Different-Phenotype (%) [1]: 25% and 46% | Total Cell Count [1]: 177 and 155 | Population Apoptotic (%) [2]: 47% and 40% | Population Fragmented Nuclei (%) [2]: 27% and 19% | Population Healthy Nuclei (%) [2]: 58% and 47% | Population Hoechst High Intensity Objects (%) [2]: 2% and 7% | Population Membrane Permeable-Phenotype (%) [2]: 0% and 7% | Population Mitochondria Different-Phenotype (%) [2]: 14% and 6% | Population Mitotic Cells (%) [2]: 52% and 59% | Population Normal (%) [2]: 97% and 92% | Population Pyknosed Nuclei (%) [2]: 14% and 32% | Population Tubulin-Different-Phenotype (%) [2]: 45% and 58% | Total Cell Count [2]: 247 and 178 | Population Apoptotic (%) [3]: 30% and 44% | Population Fragmented Nuclei (%) [3]: 9% and 26% | Population Healthy Nuclei (%) [3]: 78% and 54% | Population Hoechst High Intensity Objects (%) [3]: 1% and 5% | Population Membrane Permeable-Phenotype (%) [3]: 2% and 5% | Population Mitochondria Different-Phenotype (%) [3]: 6% and 3% | Population Mitotic Cells (%) [3]: 70% and 55% | Population Normal (%) [3]: 98% and 94% | Population Pyknosed Nuclei (%) [3]: 12% and 18% | Population Tubulin-Different-Phenotype (%) [3]: 30% and 47% | Total Cell Count [3]: 163 and 154 | Population Apoptotic (%) [4]: 51% and 36% | Population Fragmented Nuclei (%) [4]: 28% and 29% | Population Healthy Nuclei (%) [4]: 62% and 50% | Population Hoechst High Intensity Objects (%) [4]: 1% and 9% | Population Membrane Permeable-Phenotype (%) [4]: 1% and 6% | Population Mitochondria Different-Phenotype (%) [4]: 10% and 6% | Population Mitotic Cells (%) [4]: 48% and 63% | Population Normal (%) [4]: 98% and 90% | Population Pyknosed Nuclei (%) [4]: 9% and 20% | Population Tubulin-Different-Phenotype (%) [4]: 47% and 66% | Total Cell Count [4]: 284 and 198 | Population Apoptotic (%) [5]: 60% and 42% | Population Fragmented Nuclei (%) [5]: 17% and 34% | Population Healthy Nuclei (%) [5]: 68% and 56% | Population Hoechst High Intensity Objects (%) [5]: 4% and 3% | Population Membrane Permeable-Phenotype (%) [5]: 0% and 2% | Population Mitochondria Different-Phenotype (%) [5]: 3% and 5% | Population Mitotic Cells (%) [5]: 39% and 57% | Population Normal (%) [5]: 95% and 96% | Population Pyknosed Nuclei (%) [5]: 13% and 9% | Population Tubulin-Different-Phenotype (%) [5]: 31% and 44% | Total Cell Count [5]: 175 and 155 | Population Apoptotic (%) [6]: 80% and 37% | Population Fragmented Nuclei (%) [6]: 22% and 36% | Population Healthy Nuclei (%) [6]: 69% and 47% | Population Hoechst High Intensity Objects (%) [6]: 4% and 6% | Population Membrane Permeable-Phenotype (%) [6]: 0% and 11% | Population Mitochondria Different-Phenotype (%) [6]: 7% and 2% | Population Normal (%) [6]: 95% and 94% | Population Pyknosed Nuclei (%) [6]: 8% and 15% | Population Tubulin-Different-Phenotype (%) [6]: 62% and 57% | Total Cell Count [6]: 272 and 200

CCCCC1=NC2(CCCC2)C(=O)N1Cc1ccc(-c2ccccc2-c2nnn[nH]2)cc1 [IRBESARTAN]
Population Apoptotic (%) [1]: 40% and 38% | Population Fragmented Nuclei (%) [1]: 14% and 24% | Population Healthy Nuclei (%) [1]: 67% and 55% | Population Hoechst High Intensity Objects (%) [1]: 1% and 3% | Population Membrane Permeable-Phenotype (%) [1]: 0% and 7% | Population Mitochondria Different-Phenotype (%) [1]: 5% and 2% | Population Mitotic Cells (%) [1]: 59% and 61% | Population Normal (%) [1]: 98% and 96% | Population Pyknosed Nuclei (%) [1]: 17% and 20% | Population Tubulin-Different-Phenotype (%) [1]: 28% and 43% | Total Cell Count [1]: 159 and 187 | Population Apoptotic (%) [2]: 60% and 45% | Population Fragmented Nuclei (%) [2]: 11% and 32% | Population Healthy Nuclei (%) [2]: 74% and 48% | Population Hoechst High Intensity Objects (%) [2]: 3% and 7% | Population Membrane Permeable-Phenotype (%) [2]: 3% and 12% | Population Mitochondria Different-Phenotype (%) [2]: 4% and 3% | Population Mitotic Cells (%) [2]: 40% and 54% | Population Normal (%) [2]: 96% and 92% | Population Pyknosed Nuclei (%) [2]: 13% and 18% | Population Tubulin-Different-Phenotype (%) [2]: 37% and 53% | Total Cell Count [2]: 151 and 129 | Population Apoptotic (%) [3]: 47% and 31% | Population Fragmented Nuclei (%) [3]: 19% and 25% | Population Healthy Nuclei (%) [3]: 69% and 57% | Population Hoechst High Intensity Objects (%) [3]: 2% and 3% | Population Membrane Permeable-Phenotype (%) [3]: 1% | Population Mitochondria Different-Phenotype (%) [3]: 3% and 0% | Population Mitotic Cells (%) [3]: 52% and 68% | Population Normal (%) [3]: 97% and 96% | Population Pyknosed Nuclei (%) [3]: 10% and 16% | Population Tubulin-Different-Phenotype (%) [3]: 22% and 40% | Total Cell Count [3]: 170 and 183 | Population Apoptotic (%) [4]: 56% and 45% | Population Healthy Nuclei (%) [4]: 74% and 47% | Population Hoechst High Intensity Objects (%) [4]: 1% and 2% | Population Membrane Permeable-Phenotype (%) [4]: 3% and 8% | Population Mitochondria Different-Phenotype (%) [4]: 7% and 5% | Population Mitotic Cells (%) [4]: 44% and 55% | Population Normal (%) [4]: 98% and 97% | Population Pyknosed Nuclei (%) [4]: 16% | Population Tubulin-Different-Phenotype (%) [4]: 37% and 60% | Total Cell Count [4]: 155 and 125 | Population Apoptotic (%) [5]: 60% and 55% | Population Fragmented Nuclei (%) [5]: 21% and 31% | Population Healthy Nuclei (%) [5]: 69% and 58% | Population Hoechst High Intensity Objects (%) [5]: 3% and 2% | Population Membrane Permeable-Phenotype (%) [5]: 0% and 2% | Population Mitochondria Different-Phenotype (%) [5]: 4% and 1% | Population Mitotic Cells (%) [5]: 40% and 44% | Population Normal (%) [5]: 96% and 97% | Population Pyknosed Nuclei (%) [5]: 8% and 10% | Population Tubulin-Different-Phenotype (%) [5]: 31% and 39% | Total Cell Count [5]: 173 and 178 | Population Apoptotic (%) [6]: 61% and 37% | Population Fragmented Nuclei (%) [6]: 14% and 37% | Population Healthy Nuclei (%) [6]: 66% and 48% | Population Hoechst High Intensity Objects (%) [6]: 2% and 0% | Population Membrane Permeable-Phenotype (%) [6]: 1% and 3% | Population Mitochondria Different-Phenotype (%) [6]: 5% and 1% | Population Mitotic Cells (%) [6]: 38% and 62% | Population Normal (%) [6]: 97% and 99% | Population Pyknosed Nuclei (%) [6]: 18% and 13% | Population Tubulin-Different-Phenotype (%) [6]: 38% and 58% | Total Cell Count [6]: 141 and 117
